Source: PubChem BioAssay (Broad Institute)
Pf Dd2 inh: inhibitors of Plasmodium falciparum Dd2 growth; P. falciparum Dd2 growth, SYBR Green, 72 h; active compounds read low; activity change, % at 10 µM; 94,000 compounds, 2.3% hits; AID 1159554; in the data active = activity change below about -80%; inconclusive = no clear call, values can overlap the other calls
IDH1 R132H inh: blocks human IDH1 R132H reductase activity; O75874; diaphorase/resazurin fluorescence, 60 min; inhibition, % at 10 µM; 70,000 compounds, 0.18% hits; AID 624101; in the data active = inhibition above about 34%; inconclusive = no clear call, values can overlap the other calls; inactive = below about 11%;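 note: 0% = DMSO and 100% = no enzyme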
Target sequence (O75874 whole entry R132H): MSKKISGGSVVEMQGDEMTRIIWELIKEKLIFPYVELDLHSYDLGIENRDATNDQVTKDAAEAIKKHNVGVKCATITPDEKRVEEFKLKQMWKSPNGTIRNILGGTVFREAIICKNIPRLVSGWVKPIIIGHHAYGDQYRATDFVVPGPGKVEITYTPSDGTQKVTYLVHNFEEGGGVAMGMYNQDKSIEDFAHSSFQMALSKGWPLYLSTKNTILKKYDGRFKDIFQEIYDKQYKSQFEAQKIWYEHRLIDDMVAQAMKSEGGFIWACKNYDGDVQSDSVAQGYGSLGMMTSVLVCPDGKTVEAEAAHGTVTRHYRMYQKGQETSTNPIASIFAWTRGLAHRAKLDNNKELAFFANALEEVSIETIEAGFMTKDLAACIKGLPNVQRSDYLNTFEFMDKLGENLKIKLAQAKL
GASC1 inh: inhibitors of human demethylase GASC-1 KDM4C. Q9H3R0. GST-KDM4C 2-372, H3K9me3 peptide, LANCE TR-FRET. inhibition, % at 12.5 µM. 96,000 compounds, 0.15% hits. AID 720574;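 active = mean replicate inhibition above about 25%, with at least 55% of replicates also reaching it, limit read from the data, passing the limit was not always enough; inconclusive = only one of those two conditions met; inactive = neither condition met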
Target sequence (Q9H3R0 2-372 limits assumed): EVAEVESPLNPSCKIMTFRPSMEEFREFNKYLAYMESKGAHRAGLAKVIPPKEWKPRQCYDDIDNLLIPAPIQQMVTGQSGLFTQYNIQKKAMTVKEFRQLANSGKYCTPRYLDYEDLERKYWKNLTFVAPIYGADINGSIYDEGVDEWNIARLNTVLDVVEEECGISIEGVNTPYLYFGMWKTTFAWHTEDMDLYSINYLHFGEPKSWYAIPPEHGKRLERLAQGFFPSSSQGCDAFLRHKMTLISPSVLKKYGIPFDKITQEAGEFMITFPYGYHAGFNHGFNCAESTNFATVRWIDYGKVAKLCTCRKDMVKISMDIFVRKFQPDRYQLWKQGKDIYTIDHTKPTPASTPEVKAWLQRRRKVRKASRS
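material = GST-tagged GASC-1 (JMJD2C) catalytic fragment, aa 2-372 | amount = enzyme final amount 10 nM | medium = HEPES buffer, pH 7.5, plus ascorbate | also added = H3K9me3 peptide substrate, Fe(II), 2-oxoglutarate | dosing = single dose | times = 30 min demethylation and 1 h detection at room temperature | detection = LANCE TR-FRET | read-out basis = Fall in 671/618 emission ratio as inhibition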
T cruzi growth-1: inhibitors of T. cruzi proliferation; inhibition, % at 8.34 µM; 77,000 compounds, 5.9% hits; T. cruzi beta-gal in NIH3T3, GalScreen luminescence, 90 h;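 active = mean inhibition above about 93%, with at least 55% of replicates each passing it, limit read from the data, passing the limit was not always enough; inconclusive = only one of those two conditions holds; inactive = neither condition holds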
T cruzi growth-2: blocks T. cruzi growth in NIH3T3 host cells; AID 651739; inhibition, % at 8.35 µM; 5,600 compounds, 72% hits; T. cruzi beta-gal in NIH3T3, GalScreen luminescence, 90 h; shares compounds with T cruzi growth-1;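 active = mean replicate inhibition above about 95% and at least 55% of replicates individually reaching it, limit read from the data; inconclusive = only one of the two criteria is met; inactive = neither criterion is met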
T cruzi growth-3: inhibitors of T. cruzi proliferation; inhibition, % at 2.09 µM; shares compounds with T cruzi growth-1; T. cruzi beta-gal in NIH3T3, GalScreen luminescence, 90 h; 5,600 compounds, 21% hits; AID 651740;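 active = mean inhibition above about 95%, with at least 55% of replicates also reaching it, limit read from the data; inconclusive = meets just one of the two conditions; inactive = meets neither condition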;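 note: plate controls were neutral control median for no effect and positive control median for full effect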
3T3 cytotox: cytotoxicity in mouse NIH/3T3 fibroblasts; shares compounds with T cruzi growth-1; cytotoxicity (signal decrease), % at 8.35 µM; NIH/3T3 viability, CellTiter-Glo ATP luminescence, 90 h; 5,600 compounds, 14% hits;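 active = mean signal decrease across replicates above about 35% based on untreated-well scatter, with enough replicates individually passing, limit read from the data; inconclusive = no rule stated though some were filed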;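 note: 0% = median of neutral control wells and 100% = median of positive control wells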
NIH3T3 tox 2: NIH/3T3 (mouse) viability loss; shares compounds with T cruzi growth-1; NIH/3T3 viability, CellTiter-Glo ATP luminescence, 90 h; inhibition, % at 24.9 µM; 5,600 compounds, 56% hits; AID 651744;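 active = mean loss of cell viability signal at or above a set limit, and enough replicates individually reaching it; inconclusive = meets only the mean limit or only the replicate share; inactive = meets neither condition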;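 note: 0% = median of neutral control wells and 100% = median of positive control wells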
Starred values were filed as active, the others as inactive; ? = inconclusive; · = not tested or not shown. Compounds with a hit are over-represented: about 5.8% of the library has one in this group of screens.

SMILES | Pf Dd2 inh | IDH1 R132H inh | GASC1 inh | T cruzi growth-1 | T cruzi growth-2 | T cruzi growth-3 | 3T3 cytotox | NIH3T3 tox 2
C[C@H](CO)N1C[C@H](C)[C@@H](CN(C)Cc2ccccc2)Oc2ccc(NC(=O)c3ccncc3)cc2CC1=O | 8 | 3 | 0 | 68 | · | · | · | ·
CCNC(=O)C[C@@H]1CC[C@H]2[C@@H](COc3ccc(NC(=O)Nc4cccc(OC)c4)cc3C(=O)N2C)O1 | -13 | · | 3 | 9 | · | · | · | ·
CC(C)CC#Cc1ccc2c(c1)O[C@@H](CN(C)C(=O)C1CCCCC1)[C@H](C)CN([C@H](C)CO)S2(=O)=O | -66 | -9 | 4 | 114* | 100* | 112* | -2 | 104*
COc1ccc(S(=O)(=O)N(C)C[C@@H]2OCCCC[C@H](C)Oc3ccc(NS(=O)(=O)c4ccc(F)cc4)cc3C(=O)N([C@@H](C)CO)C[C@@H]2C)cc1 | -53 | · | 0 | 118* | 108* | 40 | -27 | -8
COc1ccc(NC(=O)Nc2cccc3c2O[C@@H](CN(C)Cc2ccc(Cl)c(Cl)c2)[C@@H](C)CN([C@H](C)CO)C3=O)cc1 | -35 | · | · | ? | 111* | 61 | -1 | 38*
C[C@H](CO)N1C[C@H](C)[C@H](CN(C)C(=O)Nc2ccccc2)Oc2ncc(-c3ccc(F)cc3)cc2C1=O | -9 | 0 | -1 | 67 | · | · | · | ·
C[C@@H]1CN([C@H](C)CO)C(=O)c2cc(NC(=O)Nc3ccc4c(c3)OCO4)ccc2O[C@@H](C)CCCCO[C@H]1CN(C)S(=O)(=O)c1ccc(Cl)cc1 | -76 | 0 | -1 | 101* | 108* | 43 | -13 | -10
C/C=C/c1ccc(C2[C@H]3CNC[C@@H]2N3S(=O)(=O)c2ccc(Cl)cc2)cc1 (stereo partly specified) | 19 | · | -1 | · | · | · | · | ·
O=C(C[C@@H]1C[C@@H]2c3cc(NS(=O)(=O)c4ccc(F)cc4)ccc3O[C@@H]2[C@@H](CO)O1)NCc1ccc(-c2ccccc2)cc1 | -27 | 2 | · | 102* | 88 | 92 | 39* | 45*
COc1ccc(S(=O)(=O)N(C)C[C@@H]2Oc3cc(-c4ccccc4OC)ccc3S(=O)(=O)N([C@@H](C)CO)C[C@H]2C)cc1 | ? | · | 0 | 125* | 106* | 87 | ? | 51*
C[C@@H]1CN([C@@H](C)CO)S(=O)(=O)c2ccc(C#Cc3ccccc3F)cc2O[C@H]1CN(C)CC1CCOCC1 | -24 | · | 1 | · | · | · | · | ·
CN1CCN(C(=O)C[C@@H]2CC[C@@H]3[C@H](COC[C@H](O)CN3C(=O)Nc3ccc(Cl)cc3)O2)CC1 | 0 | · | -3 | -2 | · | · | · | ·
COCC(=O)N1CC[C@H]2[C@@H]1c1cc(-c3cccc(OC)c3)ccc1N(C)[C@H]2CO | 8 | · | 2 | 101* | 108* | 79 | 4 | -7
N#C[C@H]1[C@@H](c2ccccc2C2=CCCCC2)[C@@H](CO)N1C(=O)CN1CCOCC1 | 15 | · | 0 | · | · | · | · | ·
C[C@@H]1CN([C@@H](C)CO)S(=O)(=O)c2ccc(-c3ccncc3)cc2O[C@@H]1CN(C)C(=O)c1ccc2c(c1)OCO2 | 7 | 0 | -1 | 43 | · | · | · | ·
CC(C)CC#Cc1ccc2c(c1)O[C@@H](CN(C)C(=O)Nc1ccccc1)[C@@H](C)CN([C@H](C)CO)S2(=O)=O | -69 | 0 | -3 | 129* | 102* | 72 | 24 | 95*
N#C[C@H]1[C@@H](c2ccc(C3=CCCC3)cc2)[C@@H](CO)N1C(=O)NC1CCCCC1 | -27 | · | 0 | · | · | · | · | ·
C[C@H](CO)N1C[C@H](C)[C@H](CN(C)C(=O)NC2CCCCC2)Oc2ncc(C#Cc3ccccc3)cc2C1=O | -45 | 0 | · | 98* | 106* | 53 | 41* | 58*
C[C@H]1CN([C@@H](C)CO)C(=O)c2cccc(NC(=O)c3nc4ccccc4s3)c2O[C@H]1CN(C)Cc1ccc(Cl)c(Cl)c1 | -57 | · | -4 | 97* | 112* | 73 | 47* | 54*
C[C@@H]1CN([C@H](C)CO)C(=O)Cc2cc(NS(=O)(=O)c3ccc(Cl)cc3)ccc2O[C@@H]1CN(C)Cc1ccc2c(c1)OCO2 | 20 | · | 1 | 99* | 106* | 38 | ? | 42*
O=C(C[C@H]1CC[C@H](NS(=O)(=O)c2ccccc2)[C@@H](CO)O1)NCc1ccccc1F | 3 | 0 | 2 | -9 | · | · | · | ·
CO[C@H]1CN(C)C(=O)c2cc(NC(=O)c3ccccc3F)ccc2OC[C@H](C)N(C(=O)c2ccccc2F)C[C@@H]1C | -9 | 0 | 0 | 13 | · | · | · | ·
C[C@@H]1CCCCO[C@@H](CN(C)C(=O)Nc2cccc3ccccc23)[C@H](C)CN([C@H](C)CO)C(=O)c2cc(N(C)C)ccc2O1 | -36 | 0 | 2 | 102* | 97* | 73 | -35 | 0
O=C(C[C@H]1CC[C@H]2[C@@H](COC[C@@H](O)CN2S(=O)(=O)c2cccc(F)c2)O1)Nc1ccc(-c2ccccc2)cc1 | -15 | · | -1 | 74 | · | · | · | ·
COCC#Cc1ccc2c(c1)O[C@H](CN(C)S(=O)(=O)c1ccc(OC)cc1)[C@H](C)CN([C@H](C)CO)S2(=O)=O | -39 | 0 | -1 | · | · | · | · | ·
SMILES | Pf Dd2 inh | IDH1 R132H inh | GASC1 inh | T cruzi growth-1 | T cruzi growth-2 | T cruzi growth-3 | 3T3 cytotox | NIH3T3 tox 2
Cc1ccc(S(=O)(=O)Nc2cccc3c2O[C@H](CN(C)C(=O)Nc2ccccc2)[C@H](C)CN([C@H](C)CO)C3=O)cc1 | -1 | · | -1 | 26 | · | · | · | ·
CC(C)CC#Cc1ccc2c(c1)O[C@H](CN(C)C(=O)C1CCC1)[C@@H](C)CN([C@H](C)CO)S2(=O)=O | -46 | · | -1 | 93 | · | · | · | ·
CN(C)C(=O)c1ccc(-c2ccc([C@H]3[C@@H](CO)N4CCCCN(CCC(F)(F)F)C[C@H]34)cc2)cc1 | -24 | · | 0 | 101* | 100* | 89 | -9 | -5
C[C@@H]1CN([C@@H](C)CO)C(=O)Cc2cc(NC(=O)Nc3ccc4c(c3)OCO4)ccc2O[C@@H]1CN(C)S(=O)(=O)c1cn(C)cn1 | 22 | -8 | 2 | -3 | · | · | · | ·
O=C([C@@H]1[C@@H](CO)[C@@H]2Cn3c(cccc3=O)[C@H]1N2Cc1cccc(Cl)c1)N1CCOCC1 | · | · | -1 | -13 | · | · | · | ·
CS(=O)(=O)Nc1ccc2c(c1)[C@@H]1C[C@@H](CC(=O)NCc3ccncc3)O[C@H](CO)[C@@H]1O2 | -14 | -1 | 0 | 117* | -7 | -18 | 8 | 4
